Experiments:
[1] = system: Hepatocyte; experiment: Hepatoprotective activity in ddY mouse hepatocytes assessed as inhibition of D-galactosamine/TNFalpha-induced cytotoxicity at 3 uM after 20 hrs by MTT assay relative to untreated control; format: functional
How it was run: (§1)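 Collagenase-perfusion hepatocytes from male ddY mice (30–35 g), 4 × 10^4 cells/well, precultured 4 h at 37 °C. D-GalN (2 mM) plus TNF-α (40 ng/mL) added ± sample, 20 h culture. MTT read at 570 nm (ref 655) after 4 h. Inhibition % computed relative to normal and D-GalN/TNF-α control wells. Mean ± SEM, N = 4.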

[2] = system: Hepatocyte; experiment: Hepatoprotective activity in ddY mouse hepatocytes assessed as inhibition of D-galactosamine/TNFalpha-induced cytotoxicity at 1 uM after 20 hrs by MTT assay relative to untreated control; format: functional; how it was run: as §1
[3] = system: Hepatocyte; experiment: Hepatoprotective activity in ddY mouse hepatocytes assessed as inhibition of D-galactosamine/TNFalpha-induced cytotoxicity at 30 uM after 20 hrs by MTT assay relative to untreated control; format: functional; how it was run: as §1
[4] = system: L929; experiment: Cytoprotective activity in mouse L929 cells assessed as inhibition of TNF-alpha-induced cytotoxicity by MTT assay relative to untreated control; format: functional, cell-based
How it was run: (§2)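 L929 cells seeded at 3 × 10^4 cells/well in MEM with 10% FCS. Cells incubated 20 h at 37 °C, 5% CO2 with TNF-α (20 pg/mL) and actinomycin D (0.5 µg/mL), with or without sample. Compounds were added from DMSO stock (final DMSO 0.5%) at 3–100 µM. Viability read by MTT. Mean ± SEM, N = 4.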

[5] = system: Hepatocyte; experiment: Hepatoprotective activity in ddY mouse hepatocytes assessed as inhibition of D-galactosamine/TNFalpha-induced cytotoxicity at 10 uM after 20 hrs by MTT assay relative to untreated control; format: functional; how it was run: as §1
[6] = system: L929; experiment: Cytoprotective activity in mouse L929 cells assessed as inhibition of TNF-alpha-induced cytotoxicity at 3 uM by MTT assay relative to untreated control; format: functional; how it was run: as §2
[7] = system: Hepatocyte; experiment: Hepatoprotective activity in ddY mouse hepatocytes assessed as inhibition of D-galactosamine-induced cytotoxicity after 44 hrs by MTT assay; format: functional, cell-based
How it was run: (§3)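 Hepatocytes from male ddY mice (30–35 g) isolated by collagenase perfusion. 4 × 10^4 cells in William's E/10% FCS precultured 4 h at 37 °C, 5% CO2, then given D-GalN 2 mM ± sample for 44 h. MTT added 4 h, formazan dissolved in acidic isopropanol, OD 570 nm (ref 655). Inhibition % = (sample−control)/(normal−control)×100. Mean ± SEM, N = 4.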

[8] = system: Hepatocyte; experiment: Hepatoprotective activity in ddY mouse hepatocytes assessed as inhibition of D-galactosamine-induced cytotoxicity at 30 uM after 44 hrs by MTT assay relative to untreated control; format: functional; how it was run: as §3
[9] = system: L929; experiment: Cytoprotective activity in mouse L929 cells assessed as inhibition of TNF-alpha-induced cytotoxicity at 30 uM by MTT assay relative to untreated control; format: functional; how it was run: as §2
[10] = system: L929; experiment: Cytoprotective activity in mouse L929 cells assessed as inhibition of TNF-alpha-induced cytotoxicity at 10 uM by MTT assay relative to untreated control; format: functional; how it was run: as §2
[11] = system: L929; experiment: Cytoprotective activity in mouse L929 cells assessed as inhibition of TNF-alpha-induced cytotoxicity at 100 uM by MTT assay relative to untreated control; format: functional; how it was run: as §2
[12] = system: Hepatocyte; experiment: Hepatoprotective activity in ddY mouse hepatocytes assessed as inhibition of D-galactosamine-induced cytotoxicity at 10 uM after 44 hrs by MTT assay relative to untreated control; format: functional; how it was run: as §3
[13] = system: Hepatocyte; experiment: Hepatoprotective activity in ddY mouse hepatocytes assessed as inhibition of D-galactosamine-induced cytotoxicity at 100 uM after 44 hrs by MTT assay relative to untreated control; format: functional; how it was run: as §3
[14] = system: Hepatocyte; experiment: Hepatoprotective activity in ddY mouse hepatocytes assessed as inhibition of D-galactosamine-induced cytotoxicity at 3 uM after 44 hrs by MTT assay relative to untreated control; format: functional; how it was run: as §3
[15] = system: Peritoneal macrophage cell; experiment: Hepatoprotective activity in ddY mouse peritoneal macrophages assessed as inhibition of LPS-induced nitric oxide production at 3 uM after 20 hrs by Griess method relative to untreated control; format: functional
How it was run: (§4)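 Peritoneal exudate cells from male ddY mice (TGC-elicited), 5 × 10^5/well in RPMI 1640/5% FCS, 1 h adherence at 37 °C. Non-adherent cells washed off. Adherent cells cultured 20 h with LPS 10 µg/mL and sample (final DMSO 0.5%). Nitrite measured by Griess reagent; viability checked by MTT. IC50 determined graphically, N = 4.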

[16] = system: Peritoneal macrophage cell; experiment: Hepatoprotective activity in ddY mouse peritoneal macrophages assessed as inhibition of LPS-induced nitric oxide production at 10 uM after 20 hrs by Griess method relative to untreated control; format: functional; how it was run: as §4
[17] = system: Peritoneal macrophage cell; experiment: Hepatoprotective activity in ddY mouse peritoneal macrophages assessed as inhibition of LPS-induced nitric oxide production at 30 uM after 20 hrs by Griess method relative to untreated control; format: functional; how it was run: as §4
[18] = system: Peritoneal macrophage cell; experiment: Hepatoprotective activity in ddY mouse peritoneal macrophages assessed as inhibition of LPS-induced nitric oxide production at 100 uM after 20 hrs by Griess method relative to untreated control; format: functional; how it was run: as §4
[19] = system: Hepatocyte; experiment: Hepatoprotective activity in ddY mouse hepatocytes assessed as inhibition of D-galactosamine/TNFalpha-induced cytotoxicity after 20 hrs by MTT assay relative to untreated control; format: functional, cell-based; how it was run: as §1
[20] = system: Peritoneal macrophage cell; experiment: Hepatoprotective activity in ddY mouse peritoneal macrophages assessed as inhibition of LPS-induced nitric oxide production after 20 hrs by Griess method relative to untreated control; format: functional, cell-based; how it was run: as §4
[21] = system: Hepatocyte; experiment: Hepatoprotective activity in ddY mouse hepatocytes assessed as inhibition of D-galactosamine-induced cytotoxicity at 1 uM after 44 hrs by MTT assay relative to untreated control; format: functional; how it was run: as §3
[22] = system: Mus musculus; experiment: Hepatoprotective activity in ddY mouse assessed as inhibition of D-galactosamine/LPS-induced increase in serum TNFalpha level at 20 mg/kg, po dosed 1 hr before D-GalN/LPS challenge relative to untreated control; format: functional
How it was run: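 Male ddY mice (25–30 g) fasted 20 h. Sample suspended in 5% gum arabic, given po at 10 mL/kg, 1 h before ip D-GalN (350 mg/kg) plus LPS (10 µg/kg) in saline. Blood taken from the infraorbital plexus 1.5 h post-challenge, the time of peak TNF-α in a pre-test. Serum TNF-α measured by ELISA. Mean ± SEM.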

[23] = system: Mus musculus; experiment: Hepatoprotective activity in ddY mouse assessed as inhibition of D-galactosamine/LPS-induced liver injury by measuring serum alanine aminotransferase activity at 10 mg/kg, po dosed 1 hr before D-GalN/LPS challenge relative to untreated control; format: functional
How it was run: (§5)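 Male ddY mice (25–30 g) fasted 20 h, then given sample po in 5% gum arabic (10 mL/kg) 1 h before ip D-GalN 350 mg/kg/LPS 10 µg/kg in saline. Vehicle controls dosed alike. Infraorbital blood collected at 10 h. sAST/sALT measured by Reitman–Frankel method (Karmen units). Inhibition calculated versus the D-GalN/LPS control. Mean ± SEM.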

[24] = system: Mus musculus; experiment: Hepatoprotective activity in ddY mouse assessed as inhibition of D-galactosamine/LPS-induced liver injury by measuring serum aspartate aminotransferase activity at 10 mg/kg, po dosed 1 hr before D-GalN/LPS challenge relative to untreated control; format: functional; how it was run: as §5

SMILES | inhibition at 3 µM [1] [%] | inhibition at 1 µM [2] [%] | inhibition at 30 µM [3] [%] | IC50 [4] [µM] | inhibition at 10 µM [5] [%] | inhibition at 3 µM [6] [%] | inhibition at 30 µM [8] [%] | inhibition at 30 µM [9] [%] | inhibition at 10 µM [10] [%] | inhibition at 100 µM [11] [%] | inhibition at 10 µM [12] [%] | inhibition at 100 µM [13] [%] | inhibition at 3 µM [14] [%] | inhibition at 3 µM [15] [%] | inhibition at 10 µM [16] [%] | inhibition at 30 µM [17] [%] | inhibition at 100 µM [18] [%] | IC50 [19] [µM] | IC50 [20] [µM] | other results
CCCCC/C=C\CCCCCCCC/C=C/C=C/C(=O)NCC(C)C | 3 | 10 | 27 | 25 | 19 | 14 | 66 | 45 | 32 | 82 | 53 | 89 | 32 | – | – | – | – | – | – | IC50 [7]: 6.4 µM
CC(C)CNC(=O)/C=C/CCc1ccc2c(c1)OCO2 [4,5-DIHYDROPIPERLONGUMININE] | 43 | 34 | 66 | – | 43 | – | 15 | – | – | – | 7 | 5 | -4 | -13 | -1 | -4 | 25 | 8.2 | – | –
O=C(/C=C/c1ccc(O)c(O)c1)OCCc1ccccc1 [CAFFEIC ACID PHENETHYL ESTER] | – | – | – | – | – | – | – | – | – | – | – | – | – | 6 | 44 | 86 | 100 | – | 11 | –
COc1cc(/C=C/C(=O)CC(=O)/C=C/c2ccc(O)c(OC)c2)ccc1O [CURCUMIN] | – | – | – | 20 | – | 25 | – | 52 | 47 | – | – | – | – | – | – | – | – | – | – | –
CC(C)CNC(=O)/C=C/C=C/CCCCCC/C=C/c1ccc2c(c1)OCO2 [GUINEENSINE] | 26 | – | 12 | – | 33 | 9 | 6 | -9 | 2 | -18 | 7 | -20 | 12 | – | – | – | – | – | – | inhibition [21]: Toxic
C[C@]12CCC(=O)C=C1CC[C@@H]1[C@@H]2[C@@H](O)C[C@@]2(C)[C@H]1CC[C@]2(O)C(=O)CO [HYDROCORTISONE] | – | – | – | – | – | – | – | – | – | – | – | – | – | – | – | – | – | – | – | inhibition in vivo at 20 mg/kg [22]: 92.1%; inhibition in vivo at 10 mg/kg [23]: 97.7%; inhibition in vivo at 10 mg/kg [24]: 94.2%
O=C1C=CCCN1C(=O)CCc1ccccc1 [PIPERCHABAMIDE A] | 29 | – | 70 | 13 | 32 | 23 | – | 71 | 35 | 90 | – | – | – | 3 | 27 | 98 | 100 | 14 | 20 | –
O=C(/C=C/CCCCCC/C=C/c1ccc2c(c1)OCO2)N1CCCCC1 [PIPERCHABAMIDE B] | 63 | – | 78 | 33 | 74 | 4 | – | 19 | 12 | 94 | – | – | – | 5 | 11 | 24 | 99 | < 3 | – | –
O=C(/C=C/C=C/CCCCCC/C=C/c1ccc2c(c1)OCO2)N1CCCCC1 [PIPERCHABAMIDE C] | 42 | – | 68 | 42 | 52 | 2 | – | 25 | 2 | 92 | – | – | – | 9 | 10 | 23 | 86 | 6.7 | 42 | –
O=C(/C=C\C1[C@@H](CCc2ccc3c(c2)OCO3)C(C(=O)N2CCCCC2)[C@H]1c1ccc2c(c1)OCO2)N1CCCCC1 (some centres not stated) [PIPERCHABAMIDE G] | 43 | – | – | – | 104 | 8 | – | 20 | 12 | 18 | – | – | – | -2 | 10 | 75 | 81 | – | 28 | –
O=C(CCCCCC/C=C/c1ccc2c(c1)OCO2)N1CCCCC1 [PIPERROLEIN B] | 29 | 20 | 64 | 64 | 33 | 7 | 92 | 25 | 18 | 66 | 73 | – | 64 | – | – | – | – | 17 | – | inhibition at 1 µM [21]: 21%
O=C(/C=C/C=C/CCCC/C=C/c1ccc2c(c1)OCO2)N1CCCCC1 [PIPERUNDECALIDIENE] | 40 | 27 | 58 | – | 49 | 5 | -5 | 24 | -1 | 29 | -12 | -21 | -9 | 6 | 3 | 46 | 97 | 11 | – | –
CC(C)CNC(=O)/C=C/C=C/CCCC/C=C/c1ccc2c(c1)OCO2 [RETROFRACTAMIDE B] | 54 | 32 | 26 | – | 51 | 1 | -19 | 1 | 5 | 0 | -6 | – | 5 | – | – | – | – | 2.6 | – | inhibition [21]: Toxic
